Consider six compounds from ChEMBL document CHEMBL1151199, “5-methylcoumaranones from Mutisia friesiana and their bioactivity” (2004).

The structures appear in SMILES notation. Activity calls are given as the source filed them. The rule behind the calls is not given here.

In test [1] the test system is Staphylococcus aureus. The test can be described thus: Antibacterial activity against Staphylococcus aureus ATCC 29213 at 10 ug/disk after 48 hrs by standard paper sensitivity disk-agar plate method. It is filed as functional. The conditions noted are these: ATCC 29213, 48 h, read-out: IZ.
Test [2] relates to Cladosporium cucumerinum. The test can be described thus: Antifungal activity against Cladosporium cucumerinum at 10 ug/spot after 2 to 3 days by bioautographic assay. It is filed as functional. Put shortly:
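TLC bioautography: samples spotted onto a TLC plate with graduated capillaries and assayed against the plant pathogen Cladosporium cucumerinum. Activity is read as the diameter (mm) of the inhibition zone around the spot. Benomyl served as the reference fungicide.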

For test [3], the system named is Escherichia coli. The test can be described thus: Antibacterial activity against Escherichia coli ATCC 25922 at 100 ug/disk after 48 hrs by standard paper sensitivity disk-agar plate method. The format is functional, organism-based. Put shortly: (§1)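 Agar in Petri dishes inoculated with the test organism (E. coli ATCC 25922, S. aureus ATCC 29213 or C. albicans BE 138/99). Samples were loaded at 100 µg per 5 mm paper disk, and the disks were placed on the agar. The read-out was the diameter of the inhibition zone in mm.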

Test [4] deals with Staphylococcus aureus. Description: Antibacterial activity against Staphylococcus aureus ATCC 29213 at 100 ug/disk after 48 hrs by standard paper sensitivity disk-agar plate method. The format is functional. As to conditions: ATCC 29213, 48 h, read-out: IZ. The method in brief:
as §1

Test [5] concerns Cladosporium cucumerinum. Description: Antifungal activity against Cladosporium cucumerinum at 100 ug/spot after 2 to 3 days by bioautographic assay. It is filed as functional. The method in brief: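 Each sample was dissolved at 10 mg ml-1 in CH2Cl2, and 10 µL was spotted onto a TLC plate by graduated capillary, giving 100 µg/spot. The plate was then assayed bioautographically against Cladosporium cucumerinum. Benomyl served as the reference fungicide, applied at 10 µg/spot. The read-out was the inhibition zone in mm.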

The subject of test [6] is Candida albicans. The test can be described thus: Antifungal activity against Candida albicans BE 138/99 at 100 ug/disk after 48 hrs by standard paper sensitivity disk-agar plate method. It is filed as functional, organism-based. Put shortly:
as §1

With `CC1(C)S[C@@H]2[C@H](NC(=O)[C@H](N)c3ccccc3)C(=O)N2[C@H]1C(=O)O` [AMPICILLIN], the zone of inhibition at 10 µg/disc in test [1] came to 14 mm.

In the case of `CCCCNC(=O)n1c(NC(=O)OC)nc2ccccc21` [BENOMYL], the “inhibition zone (IZ)” value in test [2] is on record as 20 mm.

For the compound `CC(C)=CCC/C(C)=C/CC1(O)Oc2cccc(C)c2C1=O` (stereo not drawn) [MUTISICOUMARANONE A], the result in test [3] and in test [6] was inactive. Further, in test [4], the zone of inhibition at 100 µg/disc was determined as 10 mm. Also, the “inhibition zone (IZ)” value in test [5] came out at 8 mm.

Turning to `CC(C)=CC(O)C(=O)/C(C)=C/CC/C(C)=C/CC1(O)Oc2cccc(C)c2C1=O` (stereo not drawn) [MUTISICOUMARANONE B], the result in test [3] and in test [6] was inactive. Also, the zone of inhibition at 100 µg/disc in test [4] stood at 10 mm. The “inhibition zone (IZ)” value in test [5] came out at 14 mm.

Consider `C/C(=C\CC1(O)Oc2cccc(C)c2C1=O)CC/C=C(\C)C(=O)/C=C/C(C)(C)O` (stereo not drawn) [MUTISICOUMARANONE C], for which the result in test [3] and in test [6] was inactive. In test [4], the zone of inhibition at 100 µg/disc amounted to 10 mm. Further, in test [5], the “inhibition zone (IZ)” value turned out to be 14 mm.

Turning to `CC(C)=CCC(O)/C(C)=C/CC/C(C)=C/CC1(O)Oc2cccc(C)c2C1=O` (stereo not drawn) [MUTISICOUMARANONE D], the result in test [3] and in test [6] was inactive. Further, in test [4], the zone of inhibition at 100 µg/disc stood at 10 mm. Also, in test [5], the “inhibition zone (IZ)” value is listed as 10 mm.
